In ChEMBL document CHEMBL1914368, “Imidazo[1,5-a]quinoxalines as irreversible BTK inhibitors for the treatment of rheumatoid arthritis” (Bioorg Med Chem Lett, 2011):

Columns and labels:
[1] = target: Proto-oncogene tyrosine-protein kinase Src (Homo sapiens, UniProt P12931); assay: Inhibition of SRC relative to control; settings: concentration not given here
[2] = target: T1, Receptor tyrosine-protein kinase erbB-4 (Homo sapiens, UniProt Q15303); assay: Inhibition of ERBB4 relative to control
[3] = target: Tyrosine-protein kinase Fgr (Homo sapiens) (UniProt P09769); assay: Inhibition of FGR relative to control; settings: concentration not given here
[4] = target: Tyrosine-protein kinase Lck (Homo sapiens, UniProt P06239); assay: Inhibition of C-terminal His6-tagged human full-length LCK expressed in Sf9 cells after 60 mins by TR-FRET Assay
[5] = target: Platelet-derived growth factor receptor beta (Homo sapiens) (UniProt P09619); assay: Inhibition of PDGFRbeta relative to control; settings: concentration not given here
[6] = target: Protein kinase C alpha type (Homo sapiens) (UniProt P17252); assay: Inhibition of PRKCA relative to control; settings: concentration not given here
[7] = target: Vascular endothelial growth factor receptor 1 (Homo sapiens) (UniProt P17948); assay: Inhibition of FLT1 relative to control; settings: concentration not given here
[8] = Half life in mouse at 10 mg/kg, po; format: ADME, organism-based; set-up: dose 10 mg/kg, route oral; settings: in vivo
[9] = target: Mitogen-activated protein kinase 3 (Homo sapiens) (UniProt P27361); assay: Inhibition of MAPK3 relative to control; settings: concentration not given here
Sequence of Mitogen-activated protein kinase 3 (Homo sapiens) (P27361 whole entry): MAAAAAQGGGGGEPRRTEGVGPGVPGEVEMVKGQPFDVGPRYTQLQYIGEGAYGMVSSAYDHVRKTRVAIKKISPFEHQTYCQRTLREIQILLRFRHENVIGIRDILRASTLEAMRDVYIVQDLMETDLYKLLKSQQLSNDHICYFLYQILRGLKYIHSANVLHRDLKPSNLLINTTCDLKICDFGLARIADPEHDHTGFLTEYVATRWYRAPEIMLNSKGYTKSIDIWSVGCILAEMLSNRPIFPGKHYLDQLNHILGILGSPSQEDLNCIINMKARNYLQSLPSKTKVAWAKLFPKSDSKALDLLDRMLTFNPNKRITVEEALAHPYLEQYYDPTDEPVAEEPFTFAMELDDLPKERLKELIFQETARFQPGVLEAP

[10] = target: Tyrosine-protein kinase Lyn (Homo sapiens, UniProt P07948); assay: Inhibition of LYN-A expressed in Sf9 cells preincubated for 60 mins measured after 60 mins by TR-FRET Assay
Sequence of Tyrosine-protein kinase Lyn (P07948 whole entry): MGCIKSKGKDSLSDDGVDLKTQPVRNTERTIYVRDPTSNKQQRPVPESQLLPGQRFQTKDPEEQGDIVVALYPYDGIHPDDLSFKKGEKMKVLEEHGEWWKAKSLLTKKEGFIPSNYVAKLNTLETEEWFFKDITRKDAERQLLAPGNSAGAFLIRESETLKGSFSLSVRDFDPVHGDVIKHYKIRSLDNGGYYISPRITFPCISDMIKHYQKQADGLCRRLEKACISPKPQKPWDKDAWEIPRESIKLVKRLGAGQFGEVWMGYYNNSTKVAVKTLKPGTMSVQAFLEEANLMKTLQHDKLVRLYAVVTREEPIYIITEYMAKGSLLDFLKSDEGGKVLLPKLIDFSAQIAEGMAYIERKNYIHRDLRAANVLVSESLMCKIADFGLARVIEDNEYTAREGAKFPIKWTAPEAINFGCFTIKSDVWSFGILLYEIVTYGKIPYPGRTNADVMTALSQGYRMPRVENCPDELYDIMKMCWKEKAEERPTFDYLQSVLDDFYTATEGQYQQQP
How it was run: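 The compound was pre-incubated with the kinase before the enzymatic reaction was started. IC50 values are averages of two or more determinations.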

[11] = target: Proto-oncogene tyrosine-protein kinase receptor Ret (Homo sapiens) (UniProt P07949); assay: Inhibition of RET relative to control; settings: concentration not given here
[12] = target: Mitogen-activated protein kinase 9 (Homo sapiens) (UniProt P45984); assay: Inhibition of JNK2 relative to control; settings: concentration not given here
[13] = target: Angiopoietin-1 receptor (Homo sapiens) (UniProt Q02763); assay: Inhibition of TEK relative to control; settings: concentration not given here
[14] = Cmax in mouse at 10 mg/kg, po; format: ADME, organism-based; set-up: dose 10 mg/kg, route oral; settings: in vivo
[15] = target: Mitogen-activated protein kinase 10 (Homo sapiens) (UniProt P53779); assay: Inhibition of JNK3 relative to control; settings: concentration not given here
[16] = target: Vascular endothelial growth factor receptor 2 (Homo sapiens) (UniProt P35968); assay: Inhibition of KDR relative to control; settings: concentration not given here
[17] = target: Mitogen-activated protein kinase 14 (Homo sapiens) (UniProt Q16539); assay: Inhibition of MAPK14 relative to control; settings: concentration not given here
[18] = target: Tyrosine-protein kinase SYK (Homo sapiens) (UniProt P43405); assay: Inhibition of SYK relative to control; settings: concentration not given here
Ephrin type-A receptor 8 = Ephrin type-A receptor 8 (Homo sapiens, UniProt P29322); assay: (§1) Inhibition of EPHA8 relative to control
[19] = target: Ephrin type-A receptor 8 (Homo sapiens) (UniProt P29322); assay: as §1; settings: concentration not given here
[20] = target: Serine/threonine-protein kinase B-raf (Homo sapiens) (UniProt P15056); assay: Inhibition of B-Raf relative to control; settings: concentration not given here
[21] = target: Receptor-type tyrosine-protein kinase FLT3 (Homo sapiens) (UniProt P36888); assay: Inhibition of FLT3 relative to control; settings: concentration not given here
[22] = target: T2, Aryl hydrocarbon receptor (Mus musculus, UniProt P30561); assay: Agonist activity at Ah receptor in genetically engineered mouse cells expressing firefly luciferase gene by CALUX transactivational assay; format: functional
T2 sequence (P30561 whole entry): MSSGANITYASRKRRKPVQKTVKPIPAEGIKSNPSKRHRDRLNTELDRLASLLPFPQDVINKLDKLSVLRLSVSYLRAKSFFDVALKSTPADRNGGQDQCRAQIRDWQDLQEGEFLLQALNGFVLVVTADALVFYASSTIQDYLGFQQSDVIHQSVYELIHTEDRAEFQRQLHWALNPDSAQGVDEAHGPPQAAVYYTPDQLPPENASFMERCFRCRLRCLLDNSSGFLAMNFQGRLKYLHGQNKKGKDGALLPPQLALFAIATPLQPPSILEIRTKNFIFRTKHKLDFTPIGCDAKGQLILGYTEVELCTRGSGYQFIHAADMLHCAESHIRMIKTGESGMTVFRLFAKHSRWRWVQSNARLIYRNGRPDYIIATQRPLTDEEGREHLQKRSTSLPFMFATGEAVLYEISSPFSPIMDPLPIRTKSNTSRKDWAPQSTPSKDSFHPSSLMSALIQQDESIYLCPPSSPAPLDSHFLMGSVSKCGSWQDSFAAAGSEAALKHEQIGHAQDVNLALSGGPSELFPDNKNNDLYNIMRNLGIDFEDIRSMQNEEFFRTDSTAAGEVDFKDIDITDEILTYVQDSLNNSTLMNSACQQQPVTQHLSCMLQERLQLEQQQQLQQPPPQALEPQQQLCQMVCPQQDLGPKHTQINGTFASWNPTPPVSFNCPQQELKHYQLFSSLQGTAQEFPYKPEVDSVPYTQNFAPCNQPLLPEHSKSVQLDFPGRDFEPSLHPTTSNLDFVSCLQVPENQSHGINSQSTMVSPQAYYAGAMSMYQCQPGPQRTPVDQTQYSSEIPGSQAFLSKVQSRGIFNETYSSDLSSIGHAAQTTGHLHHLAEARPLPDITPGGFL

[23] = target: Phosphatidylinositol 4-phosphate 3-kinase C2 domain-containing subunit alpha (Homo sapiens) (UniProt O00443); assay: Inhibition of PI3K-C2 alpha relative to control; settings: concentration not given here
[24] = target: Tyrosine-protein kinase Mer (Homo sapiens) (UniProt Q12866); assay: Inhibition of MERTK relative to control; settings: concentration not given here
[25] = target: Protein-tyrosine kinase 6 (Homo sapiens) (UniProt Q13882); assay: Inhibition of BRK relative to control; settings: concentration not given here
[26] = target: Tyrosine-protein kinase ABL1 (Homo sapiens, UniProt P00519); assay: Inhibition of Abl1 relative to control
[27] = target: T1, Receptor tyrosine-protein kinase erbB-4; assay: Inhibition of HER4 relative to control; settings: concentration not given here
[28] = target: Ribosomal protein S6 kinase alpha-1 (Homo sapiens) (UniProt Q15418); assay: Inhibition of RSK1 relative to control; settings: concentration not given here
[29] = target: Receptor tyrosine-protein kinase erbB-2 (Homo sapiens) (UniProt P04626); assay: Inhibition of HER2 relative to control; settings: concentration not given here
Sequence of Receptor tyrosine-protein kinase erbB-2 (Homo sapiens) (P04626 whole entry): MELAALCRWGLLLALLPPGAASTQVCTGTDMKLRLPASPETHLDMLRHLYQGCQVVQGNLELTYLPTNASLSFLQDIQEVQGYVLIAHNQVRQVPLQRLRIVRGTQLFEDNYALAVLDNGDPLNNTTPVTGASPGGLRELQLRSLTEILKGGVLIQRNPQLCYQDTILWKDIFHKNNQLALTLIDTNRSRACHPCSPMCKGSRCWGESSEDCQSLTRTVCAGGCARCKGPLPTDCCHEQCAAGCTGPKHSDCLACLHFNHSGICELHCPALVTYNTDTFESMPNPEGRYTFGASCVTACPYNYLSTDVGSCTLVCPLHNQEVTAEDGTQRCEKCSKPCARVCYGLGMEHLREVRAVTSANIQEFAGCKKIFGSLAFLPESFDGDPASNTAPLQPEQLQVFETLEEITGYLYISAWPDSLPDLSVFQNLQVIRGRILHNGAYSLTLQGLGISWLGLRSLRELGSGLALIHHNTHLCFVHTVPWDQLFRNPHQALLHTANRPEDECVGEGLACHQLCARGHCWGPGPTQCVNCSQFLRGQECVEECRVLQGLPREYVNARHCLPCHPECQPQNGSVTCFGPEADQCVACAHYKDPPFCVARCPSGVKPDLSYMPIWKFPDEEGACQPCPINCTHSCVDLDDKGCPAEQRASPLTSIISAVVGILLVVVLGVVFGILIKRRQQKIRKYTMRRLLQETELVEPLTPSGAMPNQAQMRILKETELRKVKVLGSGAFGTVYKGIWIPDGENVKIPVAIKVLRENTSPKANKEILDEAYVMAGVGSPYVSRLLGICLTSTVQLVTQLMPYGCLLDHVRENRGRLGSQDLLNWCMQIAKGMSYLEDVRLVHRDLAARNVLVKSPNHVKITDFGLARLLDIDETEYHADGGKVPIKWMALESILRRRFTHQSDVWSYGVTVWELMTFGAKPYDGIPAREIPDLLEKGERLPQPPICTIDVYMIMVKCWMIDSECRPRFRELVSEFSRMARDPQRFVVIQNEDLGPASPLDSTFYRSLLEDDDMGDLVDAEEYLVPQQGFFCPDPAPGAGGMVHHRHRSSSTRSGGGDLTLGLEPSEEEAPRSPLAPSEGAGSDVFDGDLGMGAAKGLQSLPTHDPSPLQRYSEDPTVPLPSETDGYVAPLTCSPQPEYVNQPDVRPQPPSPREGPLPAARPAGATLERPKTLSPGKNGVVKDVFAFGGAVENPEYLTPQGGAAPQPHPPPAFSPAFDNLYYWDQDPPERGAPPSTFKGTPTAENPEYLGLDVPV

[30] = target: Tyrosine-protein kinase Fyn (Homo sapiens, UniProt P06241); assay: Inhibition of FYN relative to control
[31] = target: Glycogen synthase kinase-3 alpha (Homo sapiens) (UniProt P49840); assay: Inhibition of GSK3A relative to control; settings: concentration not given here
[32] = Inhibition of anti-IgM-stimulated human B cell proliferation assessed as [3H]thymidine incorporation preincubated for 30 mins measured after 3 days; format: functional, cell-based; settings: Homo sapiens, B-cell; read-out: IC50
[33] = target: Serine/threonine-protein kinase Nek2 (Homo sapiens) (UniProt P51955); assay: Inhibition of NEK2 relative to control; settings: concentration not given here
[34] = target: Hepatocyte growth factor receptor (Homo sapiens) (UniProt P08581); assay: Inhibition of MET relative to control; settings: concentration not given here
Sequence of Hepatocyte growth factor receptor (Homo sapiens) (P08581 whole entry): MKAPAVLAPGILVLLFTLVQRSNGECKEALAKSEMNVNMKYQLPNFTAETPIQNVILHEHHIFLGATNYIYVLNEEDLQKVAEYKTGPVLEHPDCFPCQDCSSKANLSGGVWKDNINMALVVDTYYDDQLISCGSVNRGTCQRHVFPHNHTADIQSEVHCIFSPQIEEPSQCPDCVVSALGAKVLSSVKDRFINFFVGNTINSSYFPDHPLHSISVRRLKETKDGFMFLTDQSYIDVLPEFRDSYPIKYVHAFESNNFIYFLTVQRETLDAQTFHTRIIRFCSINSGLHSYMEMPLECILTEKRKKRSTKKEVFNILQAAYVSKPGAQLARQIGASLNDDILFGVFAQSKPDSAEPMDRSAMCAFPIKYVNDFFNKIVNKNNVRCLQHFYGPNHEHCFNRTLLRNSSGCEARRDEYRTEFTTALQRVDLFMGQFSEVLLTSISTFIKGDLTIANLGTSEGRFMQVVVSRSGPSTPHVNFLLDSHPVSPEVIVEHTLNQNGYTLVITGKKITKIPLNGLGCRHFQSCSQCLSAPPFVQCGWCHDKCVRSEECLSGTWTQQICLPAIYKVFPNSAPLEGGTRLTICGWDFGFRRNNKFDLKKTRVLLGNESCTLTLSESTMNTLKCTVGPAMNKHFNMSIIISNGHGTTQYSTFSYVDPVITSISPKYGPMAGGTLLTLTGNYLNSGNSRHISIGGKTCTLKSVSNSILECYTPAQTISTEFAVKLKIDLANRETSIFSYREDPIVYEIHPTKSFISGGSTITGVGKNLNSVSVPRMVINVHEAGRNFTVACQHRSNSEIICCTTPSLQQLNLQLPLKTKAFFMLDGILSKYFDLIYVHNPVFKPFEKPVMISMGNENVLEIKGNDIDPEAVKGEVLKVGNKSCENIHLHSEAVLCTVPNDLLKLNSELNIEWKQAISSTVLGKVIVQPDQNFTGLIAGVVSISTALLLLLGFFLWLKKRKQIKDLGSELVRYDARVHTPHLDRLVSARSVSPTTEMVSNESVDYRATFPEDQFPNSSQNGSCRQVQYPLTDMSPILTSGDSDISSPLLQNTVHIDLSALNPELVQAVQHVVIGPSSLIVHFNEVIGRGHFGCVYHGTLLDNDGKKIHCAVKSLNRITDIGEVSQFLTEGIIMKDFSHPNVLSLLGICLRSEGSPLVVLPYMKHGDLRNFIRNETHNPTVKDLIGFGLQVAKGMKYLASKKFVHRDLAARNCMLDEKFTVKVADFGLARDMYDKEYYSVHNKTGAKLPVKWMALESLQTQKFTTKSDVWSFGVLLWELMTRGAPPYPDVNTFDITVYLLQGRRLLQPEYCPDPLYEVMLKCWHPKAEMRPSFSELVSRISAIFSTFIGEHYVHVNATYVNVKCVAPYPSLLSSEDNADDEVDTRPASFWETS

[35] = target: Insulin receptor (Homo sapiens) (UniProt P06213); assay: Inhibition of INSR relative to control; settings: concentration not given here

T1 sequence (Q15303 whole entry): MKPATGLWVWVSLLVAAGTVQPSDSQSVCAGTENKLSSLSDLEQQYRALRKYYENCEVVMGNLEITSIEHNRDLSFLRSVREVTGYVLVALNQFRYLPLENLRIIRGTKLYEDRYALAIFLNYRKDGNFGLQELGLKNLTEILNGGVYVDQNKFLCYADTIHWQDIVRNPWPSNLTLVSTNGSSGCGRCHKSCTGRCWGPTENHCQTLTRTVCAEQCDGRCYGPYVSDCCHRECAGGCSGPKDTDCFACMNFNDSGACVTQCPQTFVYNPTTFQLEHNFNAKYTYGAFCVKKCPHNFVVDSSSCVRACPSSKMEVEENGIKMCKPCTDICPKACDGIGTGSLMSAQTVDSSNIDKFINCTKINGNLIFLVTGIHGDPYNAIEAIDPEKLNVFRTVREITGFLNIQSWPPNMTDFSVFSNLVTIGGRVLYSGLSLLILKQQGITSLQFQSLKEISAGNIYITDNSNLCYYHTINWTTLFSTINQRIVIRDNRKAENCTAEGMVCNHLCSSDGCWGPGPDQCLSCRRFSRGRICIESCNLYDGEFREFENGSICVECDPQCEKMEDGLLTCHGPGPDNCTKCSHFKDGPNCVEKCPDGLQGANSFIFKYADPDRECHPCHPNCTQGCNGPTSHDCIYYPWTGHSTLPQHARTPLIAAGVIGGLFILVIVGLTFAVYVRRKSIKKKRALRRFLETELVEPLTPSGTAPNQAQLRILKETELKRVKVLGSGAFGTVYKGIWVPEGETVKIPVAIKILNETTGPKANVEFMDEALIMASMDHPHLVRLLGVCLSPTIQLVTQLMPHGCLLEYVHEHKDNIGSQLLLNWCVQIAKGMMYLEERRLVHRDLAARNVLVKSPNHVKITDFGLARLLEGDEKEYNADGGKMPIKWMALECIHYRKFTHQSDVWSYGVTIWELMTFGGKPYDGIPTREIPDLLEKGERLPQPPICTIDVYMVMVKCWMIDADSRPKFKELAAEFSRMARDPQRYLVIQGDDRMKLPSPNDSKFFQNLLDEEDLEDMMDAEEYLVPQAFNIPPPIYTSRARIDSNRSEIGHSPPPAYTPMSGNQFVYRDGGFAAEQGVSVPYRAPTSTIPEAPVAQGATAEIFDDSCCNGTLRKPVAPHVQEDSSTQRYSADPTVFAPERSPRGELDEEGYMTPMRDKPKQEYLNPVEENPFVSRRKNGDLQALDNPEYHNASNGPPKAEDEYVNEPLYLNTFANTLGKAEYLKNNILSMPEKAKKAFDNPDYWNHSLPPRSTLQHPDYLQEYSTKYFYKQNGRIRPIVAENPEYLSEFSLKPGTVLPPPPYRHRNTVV

inhibition [1]: 43% | IC50 [2]: 43.7 nM | inhibition [3]: 15% | IC50 [4]: 772 nM | inhibition [5]: 2% | inhibition [6]: -6% | inhibition [7]: 1% | half-life [8]: 2 h | inhibition [9]: 1% | IC50 [10]: 353 nM | inhibition [11]: 6% | inhibition [12]: 18% | inhibition [13]: 13% | Cmax [14]: 220 ng/mL | inhibition [15]: 0% | inhibition [16]: 7% | inhibition [17]: 6% | inhibition [18]: 0% | IC50 (Ephrin type-A receptor 8): 434 nM | inhibition [19]: 54% | inhibition [20]: 19% | inhibition [21]: -8% | EC50 [22]: > 10000 nM | inhibition [23]: 0% | inhibition [24]: 4% | inhibition [25]: -4% | IC50 [26]: 109 nM | inhibition [27]: 101% | inhibition [28]: 0% | inhibition [29]: 19% | IC50 [30]: 892 nM | inhibition ([30]; concentration not given here): 40% | inhibition [31]: 8% | inhibition [33]: 10% | inhibition [34]: -1% | inhibition [35]: -5%
Structure (SMILES): Cc1ccccc1Nc1nc2cc(F)c(N(C)C(=O)/C=C/CN(C)C)cc2n2cncc12
IC50 [32]: 3.41 nM
